The record followed here is ChEMBL document CHEMBL1145994, “CCR2: characterization of the antagonist binding site from a combined receptor modeling/mutagenesis approach” (J Med Chem, 2003).

Molecules are shown by their SMILES. Active and inactive are the calls of the source. The rule behind the calls is not given here.

For assay [1], the target named is C-C chemokine receptor type 2 (Homo sapiens, UniProt P41597, Q288A). Kind of assay: Binding affinity of compound (10 uM) towards Q288A receptor variant (mutant CCR2 receptor) using radioligand [125I]MCP-1 in HEK 293 cells. In kind it is cell-based, HEK293.
In assay [2] the target is C-C chemokine receptor type 2 (Homo sapiens, UniProt P41597, Y49F). Nature of the assay: Binding affinity of compound (10 uM) towards Y49F receptor variant (mutant CCR2 receptor) using radioligand [125I]MCP-1 in HEK 293 cells. In kind it is cell-based, HEK293.
The target in assay [3] is T1, C-C chemokine receptor type 2 (Homo sapiens, UniProt P41597). Kind of assay: Binding affinity of compound (10 uM) towards […] receptor variant (mutant CCR2 receptor) using radioligand [125I]MCP-1 in HEK 293 cells. It counts as cell-based, HEK293. The method in brief: (§1)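 Wild-type or point-mutant CCR2 cDNA in pcDNA3.1 transiently transfected into HEK-293T cells at 50–80% confluence, with a co-transfected human G-protein plasmid cocktail. Membranes harvested 48 h later by sonication and differential centrifugation.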
Target sequence in this assay (P41597 whole entry, looked up, change not shown): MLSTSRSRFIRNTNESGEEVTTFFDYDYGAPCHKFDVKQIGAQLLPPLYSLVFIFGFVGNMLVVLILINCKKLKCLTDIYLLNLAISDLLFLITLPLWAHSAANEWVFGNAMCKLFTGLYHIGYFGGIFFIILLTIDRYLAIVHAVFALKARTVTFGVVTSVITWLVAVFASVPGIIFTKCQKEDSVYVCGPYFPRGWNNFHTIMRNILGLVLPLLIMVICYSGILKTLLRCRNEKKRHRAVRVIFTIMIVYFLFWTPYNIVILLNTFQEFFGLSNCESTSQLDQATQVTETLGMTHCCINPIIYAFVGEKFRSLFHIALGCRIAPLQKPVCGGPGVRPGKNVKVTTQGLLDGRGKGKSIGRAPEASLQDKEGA

Assay [4] concerns the target C-C chemokine receptor type 2 (Homo sapiens, UniProt P41597, T290A). Kind of assay: Binding affinity of compound (10 uM) towards T290A receptor variant (mutant CCR2 receptor) using radioligand [125I]MCP-1 in HEK 293 cells. In kind it is cell-based, HEK293. The method in brief:
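HEK 293 cells transiently transfected with point-mutated human CCR2 (lipofectAMINE Plus, with a human G-protein plasmid cocktail). Membranes were harvested 48 h later in HEPES pH 7/sucrose/EDTA with protease inhibitors.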

The target in assay [5] is C-C chemokine receptor type 2 (Homo sapiens, UniProt P41597, D284A). Nature of the assay: Binding affinity of compound (10 uM) towards D284A receptor variant (mutant CCR2 receptor) using radioligand [125I]MCP-1 in HEK 293 cells. It counts as cell-based, HEK293.
Assay [6] deals with T1, C-C chemokine receptor type 2. Nature of the assay: Binding affinity of compound (10 uM) towards Y210A-292A receptor variant (double mutant CCR2 receptor) using radioligand [125I]MCP-1 in HEK 293 cells; Inactive. In kind it is cell-based. The following applies: HEK293. The method in brief: as §1
Target sequence in this assay (P41597 whole entry, looked up): as the sequence (P41597 whole entry, looked up, change not shown) above
For assay [7], the target named is C-C chemokine receptor type 2 (Homo sapiens, UniProt P41597, H121F). Nature of the assay: Binding affinity of compound (10 uM) towards H121F receptor variant (mutant CCR2 receptor) using radioligand [125I]MCP-1 in HEK 293 cells. It counts as cell-based, HEK293.
Assay [8] concerns the target C-C chemokine receptor type 2 (Homo sapiens, UniProt P41597, H121A/T292A). Kind of assay: Binding affinity of compound (10 uM) towards H121A/T292A receptor variant (double mutant CCR2 receptor) using radioligand [125I]MCP-1 in HEK 293 cells. In kind it is cell-based, HEK293. Summed up: as §1
In assay [9] the target is T1, C-C chemokine receptor type 2. Kind of assay: Inhibition of chemotaxis by C-C chemokine receptor type 2 antagonist in human monocytes was measured in the presence 1 nM MCP-1. It counts as functional, cell-based. Summed up: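 Human monocyte chemotaxis driven by 1 nM MCP-1 as agonist. Antagonist added from a 10 mM DMSO stock, final 10 nM to 10 μM; vehicle control included. Values reported as pKb.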
Target sequence in this assay (P41597 whole entry, looked up): as the sequence (P41597 whole entry, looked up, change not shown) above

In assay [10] the target is C-C chemokine receptor type 2 (Homo sapiens, UniProt P41597, T292A). Nature of the assay: Binding affinity of compound (10 uM) towards T292A receptor variant (mutant CCR2 receptor) using radioligand [125I]MCP-1 in HEK 293 cells. In kind it is cell-based, HEK293.
Assay [11] deals with C-C chemokine receptor type 2 (Homo sapiens, UniProt P41597, E291Q). Kind of assay: Binding affinity of compound (10 uM) towards E291Q receptor variant (mutant CCR2 receptor) using radioligand [125I]MCP-1 in HEK 293 cells. It counts as cell-based, HEK293. Summed up: as §1
Assay [12] concerns the target C-C chemokine receptor type 2 (Homo sapiens, UniProt P41597, H121A). Kind of assay: Binding affinity of compound (10 uM) towards H121A receptor variant (mutant CCR2 receptor) using radioligand [125I]MCP-1 in HEK 293 cells. In kind it is cell-based, HEK293.
The target of assay [13] is T1, C-C chemokine receptor type 2. Nature of the assay: Binding affinity of compound (10 uM) towards WT receptor variant (mutant C-C chemokine receptor type 2) using radioligand [125I]MCP-1 in HEK 293 cells. As to conditions: hek293. It counts as cell-based.
Target sequence in this assay (P41597 whole entry, looked up, change not shown): as above
Assay [14] shares this target. Kind of assay: Binding displacement of [125I]MCP-1 (0.14 nM) was measured on CHO cell membranes expressing human CCR2 (C-C chemokine receptor type 2).
Target sequence in this assay (P41597 whole entry): as the sequence (P41597 whole entry, looked up, change not shown) above
Assay [15] relates to T2, C-C chemokine receptor type 2 (Homo sapiens), P41597 [E291Q].
T2 sequence (whole entry): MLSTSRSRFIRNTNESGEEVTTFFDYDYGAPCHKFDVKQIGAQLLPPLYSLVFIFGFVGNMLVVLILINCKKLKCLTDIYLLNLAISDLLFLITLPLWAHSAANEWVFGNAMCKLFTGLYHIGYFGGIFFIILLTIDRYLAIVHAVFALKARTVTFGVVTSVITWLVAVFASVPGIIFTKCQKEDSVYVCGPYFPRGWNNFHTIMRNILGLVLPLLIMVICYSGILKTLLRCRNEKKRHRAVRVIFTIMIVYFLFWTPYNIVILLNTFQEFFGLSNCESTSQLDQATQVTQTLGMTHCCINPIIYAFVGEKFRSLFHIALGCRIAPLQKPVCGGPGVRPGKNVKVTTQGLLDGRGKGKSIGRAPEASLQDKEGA
Kind of assay: Binding affinity of compound (10 uM) towards E291Q receptor variant (mutant CCR2 receptor) using radioligand [125I]MCP-1 in HEK 293 cells; Inactive. It counts as cell-based. As to conditions: HEK293. The method in brief:
as §1

For assay [16], the target named is T1, C-C chemokine receptor type 2. Kind of assay: Inhibitory activity against C-C chemokine receptor type 2 (antagonist activity). In kind it is functional.
Target sequence in this assay (P41597 whole entry): as the sequence (P41597 whole entry, looked up, change not shown) above
For assay [17] the target is unchanged. As to conditions: HEK293.
Target sequence in this assay (P41597 whole entry, looked up): as the sequence (P41597 whole entry, looked up, change not shown) above
In assay [18] the test system is T2, C-C chemokine receptor type 2 (Homo sapiens), P41597 [E291Q]. The following applies: HEK293.
In assay [19] the target is T1, C-C chemokine receptor type 2. As to conditions: HEK293. This is another data set of the same source.
Target sequence in this assay (P41597 whole entry, looked up): as the sequence (P41597 whole entry, looked up, change not shown) above

Sequence of C-C chemokine receptor type 2 (Homo sapiens, UniProt P41597, T290A) (P41597 whole entry T290A): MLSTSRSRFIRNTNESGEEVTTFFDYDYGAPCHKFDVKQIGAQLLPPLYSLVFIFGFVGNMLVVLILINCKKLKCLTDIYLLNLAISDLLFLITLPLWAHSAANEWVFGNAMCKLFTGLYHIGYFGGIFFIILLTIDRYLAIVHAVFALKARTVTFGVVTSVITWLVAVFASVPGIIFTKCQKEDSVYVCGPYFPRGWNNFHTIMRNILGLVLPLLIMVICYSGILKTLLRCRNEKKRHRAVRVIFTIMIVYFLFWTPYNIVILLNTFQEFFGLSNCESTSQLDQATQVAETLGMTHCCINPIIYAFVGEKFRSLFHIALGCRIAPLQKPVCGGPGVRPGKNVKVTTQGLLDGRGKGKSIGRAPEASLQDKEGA
Sequence of C-C chemokine receptor type 2 (Homo sapiens, UniProt P41597, T292A) (P41597 whole entry T292A): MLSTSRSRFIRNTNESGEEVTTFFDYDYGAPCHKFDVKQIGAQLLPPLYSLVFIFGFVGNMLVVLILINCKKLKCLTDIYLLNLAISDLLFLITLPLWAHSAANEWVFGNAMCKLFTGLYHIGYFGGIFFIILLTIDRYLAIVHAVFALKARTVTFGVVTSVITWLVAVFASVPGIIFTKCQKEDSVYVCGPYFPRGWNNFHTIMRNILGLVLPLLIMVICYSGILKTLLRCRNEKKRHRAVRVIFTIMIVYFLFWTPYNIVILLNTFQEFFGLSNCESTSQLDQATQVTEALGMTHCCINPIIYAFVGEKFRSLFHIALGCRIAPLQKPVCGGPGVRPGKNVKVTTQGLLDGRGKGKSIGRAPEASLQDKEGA
Sequence of C-C chemokine receptor type 2 (Homo sapiens, UniProt P41597, Q288A) (P41597 whole entry Q288A): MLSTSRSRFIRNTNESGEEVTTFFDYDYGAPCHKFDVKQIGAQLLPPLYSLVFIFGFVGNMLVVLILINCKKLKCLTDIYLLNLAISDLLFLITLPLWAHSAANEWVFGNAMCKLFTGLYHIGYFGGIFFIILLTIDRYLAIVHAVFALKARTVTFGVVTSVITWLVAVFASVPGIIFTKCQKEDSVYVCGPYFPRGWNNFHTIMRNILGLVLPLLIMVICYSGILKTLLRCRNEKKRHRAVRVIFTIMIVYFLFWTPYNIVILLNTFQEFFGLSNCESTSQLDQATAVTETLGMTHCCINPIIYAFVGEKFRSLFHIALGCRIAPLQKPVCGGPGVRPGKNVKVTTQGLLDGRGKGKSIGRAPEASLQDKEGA
Sequence of C-C chemokine receptor type 2 (Homo sapiens, UniProt P41597, D284A) (P41597 whole entry D284A): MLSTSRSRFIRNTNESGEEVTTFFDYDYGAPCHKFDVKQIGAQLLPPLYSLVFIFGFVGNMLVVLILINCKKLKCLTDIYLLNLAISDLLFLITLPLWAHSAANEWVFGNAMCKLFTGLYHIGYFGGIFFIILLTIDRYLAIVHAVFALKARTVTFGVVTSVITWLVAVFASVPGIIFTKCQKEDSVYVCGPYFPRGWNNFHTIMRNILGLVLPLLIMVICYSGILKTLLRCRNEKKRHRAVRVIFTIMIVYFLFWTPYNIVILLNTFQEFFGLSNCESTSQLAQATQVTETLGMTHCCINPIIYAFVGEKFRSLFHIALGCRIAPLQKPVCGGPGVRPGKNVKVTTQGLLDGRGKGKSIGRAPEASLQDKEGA
Sequence of C-C chemokine receptor type 2 (Homo sapiens, UniProt P41597, H121A/T292A) (P41597 whole entry H121A/T292A): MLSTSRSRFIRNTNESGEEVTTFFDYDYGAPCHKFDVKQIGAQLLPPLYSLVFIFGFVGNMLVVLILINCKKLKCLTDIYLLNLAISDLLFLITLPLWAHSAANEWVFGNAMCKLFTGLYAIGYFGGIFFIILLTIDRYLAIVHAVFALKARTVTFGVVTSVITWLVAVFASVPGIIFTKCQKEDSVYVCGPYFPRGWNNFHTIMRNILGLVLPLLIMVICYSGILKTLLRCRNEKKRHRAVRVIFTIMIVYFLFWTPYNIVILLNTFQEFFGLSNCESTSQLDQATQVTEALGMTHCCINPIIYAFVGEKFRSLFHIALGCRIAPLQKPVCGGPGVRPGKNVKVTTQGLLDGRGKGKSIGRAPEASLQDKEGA
Sequence of C-C chemokine receptor type 2 (Homo sapiens, UniProt P41597, H121A) (P41597 whole entry H121A): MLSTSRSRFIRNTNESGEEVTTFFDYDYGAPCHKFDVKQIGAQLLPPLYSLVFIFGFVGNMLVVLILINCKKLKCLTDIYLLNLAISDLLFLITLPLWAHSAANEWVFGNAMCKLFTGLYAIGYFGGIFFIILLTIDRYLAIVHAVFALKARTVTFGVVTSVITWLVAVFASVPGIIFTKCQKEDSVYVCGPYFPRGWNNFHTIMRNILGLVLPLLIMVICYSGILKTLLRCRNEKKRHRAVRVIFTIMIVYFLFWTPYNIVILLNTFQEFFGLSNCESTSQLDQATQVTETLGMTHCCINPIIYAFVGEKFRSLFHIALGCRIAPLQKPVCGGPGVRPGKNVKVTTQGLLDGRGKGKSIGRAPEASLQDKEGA
Sequence of C-C chemokine receptor type 2 (Homo sapiens, UniProt P41597, Y49F) (P41597 whole entry Y49F): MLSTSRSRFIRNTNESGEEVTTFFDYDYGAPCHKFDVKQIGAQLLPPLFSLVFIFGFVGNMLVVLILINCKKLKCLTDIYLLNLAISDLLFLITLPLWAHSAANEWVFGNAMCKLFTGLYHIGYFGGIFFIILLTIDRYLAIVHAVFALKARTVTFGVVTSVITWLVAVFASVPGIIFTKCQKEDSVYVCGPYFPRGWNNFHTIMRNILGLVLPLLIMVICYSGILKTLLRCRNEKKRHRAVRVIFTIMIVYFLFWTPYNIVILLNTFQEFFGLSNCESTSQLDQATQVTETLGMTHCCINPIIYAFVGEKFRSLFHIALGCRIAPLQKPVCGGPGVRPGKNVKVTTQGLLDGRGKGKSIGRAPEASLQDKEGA
Sequence of C-C chemokine receptor type 2 (Homo sapiens, UniProt P41597, H121F) (P41597 whole entry H121F): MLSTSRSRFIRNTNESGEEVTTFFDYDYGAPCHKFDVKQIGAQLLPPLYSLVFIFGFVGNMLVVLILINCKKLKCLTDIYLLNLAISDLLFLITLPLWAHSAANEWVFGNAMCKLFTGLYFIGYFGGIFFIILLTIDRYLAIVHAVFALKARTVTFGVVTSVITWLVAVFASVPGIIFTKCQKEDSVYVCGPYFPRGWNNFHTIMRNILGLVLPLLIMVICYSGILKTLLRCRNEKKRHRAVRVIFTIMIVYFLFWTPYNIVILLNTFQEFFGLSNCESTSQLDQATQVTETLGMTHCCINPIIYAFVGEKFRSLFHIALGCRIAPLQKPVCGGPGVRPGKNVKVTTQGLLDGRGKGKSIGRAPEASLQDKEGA

On to `Cc1ccc(-c2ccc3c(c2)C=C(C(=O)Nc2ccc(CN(C)C4CCOCC4)cc2)CCC3)cc1`, for which the Ki is 229 nM in assay [1]; 151 nM in assay [2]; 2570 nM in assay [3]; 105 nM in assay [4]; 589 nM in [5]; 24 nM in assay [7]. Besides, the Ki in assay [8] is 4790 nM; in assay [10], 759 nM; in assay [11] it was 2040 nM; in [12] it was 302 nM; in assay [14] it was 28.8 nM. The “Log Ki” value in [6] was “inactive”. Further, in [9], the pKb was 8.63. The “Log Ki” value in assay [13] is listed as -7.16.
On to `Cc1ccc(-c2ccc3c(c2)C=C(C(=O)Nc2ccc(C[N+](C)(C)C4CCOCC4)cc2)CCC3)cc1.[Cl-]`, for which the Ki in [1] is 9.77 nM; in assay [2], 27.5 nM; in assay [3], 105 nM; in [4], 21.4 nM; in assay [5], 12.6 nM; in [7], 2.63 nM. Moreover, the inhibition constant (Ki) in assay [8] was 182 nM; in assay [10], 28.8 nM; in assay [11], 148 nM; in assay [12], 17.8 nM; in assay [14] it was 4.17 nM. Also, the negative-log Kb (pKb) in [9] amounted to 9.53. In addition, the “Log Ki” value in [13] is given as -8.16.
For the molecule `O=C(/C=C/c1ccc(Cl)c(Cl)c1)NCCCCCN1CCC(c2c[nH]c3ccc(O)cc23)CC1`, the inhibition constant Ki was 170 nM in assay [1]; 16.6 nM in assay [2]; 562 nM in assay [3]; 129 nM in assay [4]; 229 nM in assay [5]; 166 nM in [7]. For the same molecule, the results for the Ki in [8], in assay [10] and in [12] were 2090 nM, 724 nM and 2510 nM, respectively. The molecule further displayed a negative-log Kb (pKb) in assay [9] of 7.71. The “Log Ki” value in [13] is recorded as -7. Moreover, in assay [15], the “Log Ki” value was “inactive”.
Regarding `Cc1ccc(CN2CC[C@@H](NC(=O)CNC(=O)c3cccc(C(F)(F)F)c3)C2)c(C)c1`, the inhibition constant (Ki) was 316 nM in [1]; 316 nM in assay [2]; 1820 nM in assay [3]; 724 nM in assay [5]; 661 nM in assay [7]; 7760 nM in [10]. Also, the inhibitory constant (Ki) in assay [12] is 2570 nM; in assay [14], 288 nM. Further, 54 nM corresponded to half-maximal inhibition in assay [16] (IC50). The “Log Ki” value in assay [6] and in [15] was “inactive” throughout. The negative-log Kb (pKb) in assay [9] was 6.4. Also, in assay [13], the “Log Ki” value is -6.47.
Turning to `Cc1ccc2c(c1)C1(CCN(CCc3nc(-c4ccccc4)oc3C)CC1)OC(=O)N2`, the “Log Ki” value in [17], in [18] and in [19] was “inactive” in each case. Also, the pKb in assay [9] came out at 7.57.
